Experimental data: ChEMBL document CHEMBL4732131, “Design, synthesis and evaluation of novel thienopyrimidine-based agents bearing diaryl urea functionality as potential inhibitors of angiogenesis” (Eur J Med Chem, 2021)
Calls of active or inactive are those of the source. No cut-off for these calls is given here.

Tests used:
HUVEC [1] = assay: Induction of apoptosis in HUVEC assessed as early apoptotic cells at IC50 measured after 48 hrs by Annexin V-FITC/propidium iodide staining based flow cytometry (reference value: 4.51%); type: functional, Homo sapiens
PC-3 [2] = assay: Induction of cell cycle arrest in human PC-3 cells assessed as number of cells at SubG1 phase at IC50 after 48 hrs by flow cytometry; type: functional
PC-3 [3] = assay: Induction of apoptosis in human PC-3 cells assessed as early apoptotic cells at IC50 measured after 48 hrs by Annexin V-FITC/propidium iodide staining based flow cytometry (reference value: 4.7%); type: functional
HUVEC [4] = assay: Antiproliferative activity against HUVEC incubated for 48 hrs by MTT assay; type: functional, cell-based; settings: Homo sapiens
Method in brief: (§1)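 8000 cells per well in complete medium, settled overnight at 37 °C under 5% CO2. Compounds were added from DMSO over a range of concentrations and incubated 48 h at 37 °C. MTT (5% solution) was added for 4 h and absorbance read at 570 nm. IC50 was taken from survival-versus-concentration curves. Negative control was 0.1% DMSO.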

PC-3 [5] = assay: Induction of cell cycle arrest in human PC3 cells assessed as accumulation at G1 phase at IC50 after 48 hrs by flow cytometry (reference value: 44.11%); type: functional
HUVEC [6] = assay: Induction of apoptosis in HUVEC assessed as viable cells at IC50 measured after 48 hrs by Annexin V-FITC/propidium iodide staining based flow cytometry (reference value: 87.4%); type: functional, Homo sapiens
PC-3 [7] = assay: Induction of apoptosis in human PC-3 cells assessed as late apoptotic cells at IC50 measured after 48 hrs by Annexin V-FITC/propidium iodide staining based flow cytometry (reference value: 5.16%); type: functional
PC-3 [8] = assay: Down-regulation of VEGFR2 phosphorylation in human PC-3 cells by Western blot analysis; type: functional, cell-based; settings: time 24-72 hrs, TDE = time-dependent effect
PC-3 [9] = assay: Antiproliferative activity against human PC-3 cells incubated for 48 hrs by MTT assay; type: functional, cell-based; settings: PC-3, 48 h; method in brief: as §1
HUVEC [10] = assay: Induction of cell cycle arrest in HUVEC assessed as number of cells at G2 phase at IC50 after 48 hrs by flow cytometry (reference value: 6.25%); type: functional, Homo sapiens
Method in brief: (§2)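 Cells were PI-stained and analysed by flow cytometry, with the phase fractions (subG1, G1, S, G2/M) taken from DNA content.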

HUVEC [11] = assay: Induction of apoptosis in HUVEC assessed as necrotic cells at IC50 measured after 48 hrs by Annexin V-FITC/propidium iodide staining based flow cytometry (reference value: 0.891%); type: functional, Homo sapiens
PC-3 [12] = assay: Induction of cell cycle arrest in human PC-3 cells assessed as number of cells at S phase at IC50 after 48 hrs by flow cytometry (reference value: 44.12%); type: functional
PC-3 [13] = assay: Induction of cell cycle arrest in human PC-3 cells assessed as number of cells at G2 phase at IC50 after 48 hrs by flow cytometry (reference value: 15.97%); type: functional
HUVEC [14] = assay: Induction of cell cycle arrest in HUVEC assessed as number of cells at S phase at IC50 after 48 hrs by flow cytometry (reference value: 41.49%); type: functional, Homo sapiens; method in brief: as §2
[15] = Cytotoxicity against human Hu02 cells incubated for 48 hrs by MTT assay; type: cell-based; settings: Hu02, 48 h; method in brief: as §1
Chorioallantoic membrane [16] = assay: Vascular disruptive effect in chicken fertilized egg chorioallantoic membrane assessed as decrease in number of capillary blood vessels by CAM assay relative to control; type: functional, tissue-based; design: concentration or dose not given beside the values; settings: Gallus gallus, dose or concentration not given here
HepG2 = assay: Antiproliferative activity against human HepG2 cells incubated for 48 hrs by MTT assay; type: functional, cell-based; settings: HepG2, 48 h; method in brief: as §1
PC-3 [17] = assay: Induction of apoptosis in human PC-3 cells assessed as necrotic cells at IC50 measured after 48 hrs by Annexin V-FITC/propidium iodide staining based flow cytometry (reference value: 7.74%); type: functional
Chorioallantoic membrane [18] = assay: Vascular disruptive effect in chicken fertilized egg chorioallantoic membrane assessed as reduced length of blood vessels by CAM assay; type: functional, tissue-based; settings: Gallus gallus
T47D = assay: Antiproliferative activity against human T47D cells incubated for 48 hrs by MTT assay; type: functional, cell-based; method in brief: as §1
PC-3 [19] = assay: Induction of apoptosis in human PC-3 cells assessed as viable cells at IC50 measured after 48 hrs by Annexin V-FITC/propidium iodide staining based flow cytometry (reference value: 81.4%); type: functional
HUVEC [20] = assay: Induction of apoptosis in HUVEC assessed as late apoptotic cells at IC50 measured after 48 hrs by Annexin V-FITC/propidium iodide staining based flow cytometry (reference value: 7.23%); type: functional, Homo sapiens
HUVEC [21] = assay: Induction of cell cycle arrest in HUVEC assessed as number of cells at G1 phase at IC50 after 48 hrs by flow cytometry (reference value: 40.93%); type: functional, Homo sapiens; method in brief: as §2
PC-3 [22] = assay: Down-regulation of VEGFR2 phosphorylation in human PC-3 cells at 48 hrs by Western blot analysis; type: functional, cell-based; settings: dose 2.4-5.4 µM
Method in brief: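 PC3 cells treated for 48 h at 2.4, 3.6 and 5.4 µM. Lysates run on 12% SDS-PAGE and transferred to nitrocellulose. Membranes probed overnight at 4 °C (12 h) for VEGFR-2 and p-VEGFR-2, with beta-actin as loading control. Detection by ECL.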

Question: Which results are given for `O=C(Nc1ccc(Cl)c(Cl)c1)Nc1nnc(Sc2ncnc3scc(-c4ccncc4)c23)s1`?
Answer: Activity (HUVEC [1]): 4.65%; Activity (PC-3 [2]): 4.38%; Activity (PC-3 [3]): 7.17%; IC50 (HUVEC [4]): 7.8 µM; Activity (PC-3 [5]): 45.2%; Activity (HUVEC [6]): 55.2%; Activity (PC-3 [7]): 37%; inhibition (PC-3 [8]): Tde; IC50 (PC-3 [9]): 3.6 µM; Activity (HUVEC [10]): 5.53%; Activity (HUVEC [11]): 21%; Activity (PC-3 [12]): 40.58%; Activity (PC-3 [13]): 12.85%; Activity (HUVEC [14]): 49.8%; IC50 [15]: 34.3 µM; inhibition (Chorioallantoic membrane [16]): 65%; IC50 (HepG2): 61.9 µM; Activity (PC-3 [17]): 12.6%; inhibition (Chorioallantoic membrane [18]; dose or concentration not given here): 46%; IC50 (T47D): 14.6 µM; Activity (PC-3 [19]): 43.2%; Activity (HUVEC [20]): 17%; Activity (HUVEC [21]): 48.3%; inhibition (PC-3 [22]): Dose-dependent effect

Question: Which results are given for `O=C(Nc1ccc(F)cc1)Nc1nnc(Sc2ncnc3scc(-c4ccncc4)c23)s1`?
Answer: Activity (PC-3 [2]): 9.73%; Activity (PC-3 [3]): 1.47%; IC50 (HUVEC [4]): 28.3 µM; Activity (PC-3 [5]): 55.92%; Activity (PC-3 [7]): 23%; IC50 (PC-3 [9]): 0.97 µM; Activity (PC-3 [12]): 29.76%; inhibition (Chorioallantoic membrane [16]): 27%; IC50 (HepG2): 31.7 µM; Activity (PC-3 [17]): 32.2%; inhibition (Chorioallantoic membrane [18]): inactive; IC50 (T47D): 18.9 µM; Activity (PC-3 [19]): 43.3%

Question: What does the source list for `Cc1ccc(NC(=O)Nc2nnc(Sc3ncnc4scc(-c5ccncc5)c34)s2)cc1Cl`?
Answer: IC50 (HUVEC [4]): 23.2 µM; IC50 (PC-3 [9]): 4.7 µM; IC50 (HepG2): 16 µM; IC50 (T47D): 34.8 µM

Question: With `O=C(Nc1cccc(C(F)(F)F)c1)Nc1nnc(Sc2ncnc3scc(-c4ccncc4)c23)s1` as the compound, how does the IC50 (HUVEC [4]) read?
Answer: 22.4 µM

Question: And the IC50 (PC-3 [9])?
Answer: 11.5 µM

Question: And the IC50 (HepG2)?
Answer: 15.3 µM

Question: And the IC50 (T47D)?
Answer: 45.1 µM

Question: What does the source list for `O=C(Nc1cccc(F)c1)Nc1nnc(Sc2ncnc3scc(-c4ccncc4)c23)s1`?
Answer: IC50 (HUVEC [4]): 13.7 µM; IC50 (PC-3 [9]): 6.6 µM; inhibition (Chorioallantoic membrane [16]): 35%; IC50 (HepG2): 64.1 µM; inhibition (Chorioallantoic membrane [18]): inactive; IC50 (T47D): 16.7 µM

Question: Which IC50 (HUVEC [4]) does the source give for `Cc1ccc(NC(=O)Nc2nnc(Sc3ncnc4scc(-c5ccncc5)c34)s2)cc1` here?
Answer: 19.3 µM

Question: What about the IC50 (PC-3 [9]) of the same compound?
Answer: 2.1 µM

Question: What about the IC50 (HepG2) of the same compound?
Answer: 52 µM

Question: What about the IC50 (T47D) of the same compound?
Answer: 17.8 µM

Question: Which results are given for `COc1ccc(NC(=O)Nc2nnc(Sc3ncnc4scc(-c5ccncc5)c34)s2)cc1`?
Answer: IC50 (HUVEC [4]): 16.9 µM; IC50 (PC-3 [9]): 9.9 µM; IC50 (HepG2): 14.6 µM; IC50 (T47D): > 100 µM

Question: Which Activity (PC-3 [3]) does the source give for `CNC(=O)c1cc(Oc2ccc(NC(=O)Nc3ccc(Cl)c(C(F)(F)F)c3)cc2)ccn1` [SORAFENIB] here?
Answer: 1.92%

Question: What about the IC50 (HUVEC [4]) of the same compound?
Answer: 2.8 µM

Question: And the Activity (PC-3 [5])?
Answer: 66.19%

Question: What about the Activity (HUVEC [6]) of the same compound?
Answer: 59.9%

Question: What about the IC50 (PC-3 [9]) of the same compound?
Answer: 15.5 µM

Question: What about the Activity (HUVEC [11]) of the same compound?
Answer: 16.4%

Question: What about the Activity (PC-3 [12]) of the same compound?
Answer: 22.32%

Question: And the Activity (HUVEC [14])?
Answer: 27.1%

Question: And the IC50 [15]?
Answer: 40 µM

Question: And the IC50 (HepG2)?
Answer: 29.6 µM

Question: And the Activity (PC-3 [17])?
Answer: 23.6%

Question: What about the IC50 (T47D) of the same compound?
Answer: 6.4 µM

Question: What about the Activity (PC-3 [19]) of the same compound?
Answer: 57.9%

Question: And the Activity (HUVEC [20])?
Answer: 23.8%

Question: And the Activity (HUVEC [21])?
Answer: 58.69%

Question: Which IC50 (HUVEC [4]) does the source give for `O=C(Nc1ccc(Cl)c(C(F)(F)F)c1)Nc1nnc(Sc2ncnc3scc(-c4ccncc4)c23)s1` here?
Answer: 18.4 µM

Question: What about the IC50 (PC-3 [9]) of the same compound?
Answer: 12.1 µM

Question: And the IC50 (HepG2)?
Answer: 45.3 µM

Question: What about the IC50 (T47D) of the same compound?
Answer: 28 µM

Question: With `O=C(Nc1ccc(Cl)cc1)Nc1nnc(Sc2ncnc3scc(-c4ccncc4)c23)s1` as the compound, how does the IC50 (HUVEC [4]) read?
Answer: 11.6 µM

Question: And the IC50 (PC-3 [9])?
Answer: 7.7 µM

Question: What about the inhibition (Chorioallantoic membrane [16]) of the same compound?
Answer: 21%

Question: What about the IC50 (HepG2) of the same compound?
Answer: 28.9 µM

Question: And the inhibition (Chorioallantoic membrane [18])?
Answer: inactive

Question: And the IC50 (T47D)?
Answer: 23.3 µM

Question: With `O=C(Nc1ccccc1)Nc1nnc(Sc2ncnc3scc(-c4ccncc4)c23)s1` as the compound, how does the IC50 (HUVEC [4]) read?
Answer: 19.3 µM

Question: And the IC50 (PC-3 [9])?
Answer: 5.7 µM

Question: What about the IC50 (HepG2) of the same compound?
Answer: 19.4 µM

Question: And the IC50 (T47D)?
Answer: 23.3 µM

Question: Which results are given for `Cc1cccc(NC(=O)Nc2nnc(Sc3ncnc4scc(-c5ccncc5)c34)s2)c1`?
Answer: IC50 (HUVEC [4]): 12.2 µM; IC50 (PC-3 [9]): 5.2 µM; inhibition (Chorioallantoic membrane [16]): 29%; IC50 (HepG2): 20.7 µM; inhibition (Chorioallantoic membrane [18]): inactive; IC50 (T47D): 27.2 µM

Question: Which IC50 (HUVEC [4]) does the source give for `COc1cccc(NC(=O)Nc2nnc(Sc3ncnc4scc(-c5ccncc5)c34)s2)c1` here?
Answer: 67.7 µM

Question: And the IC50 (PC-3 [9])?
Answer: 6.8 µM

Question: What about the IC50 (HepG2) of the same compound?
Answer: 28.4 µM

Question: And the IC50 (T47D)?
Answer: 56.9 µM

Question: With `O=C(Nc1cccc(Cl)c1)Nc1nnc(Sc2ncnc3scc(-c4ccncc4)c23)s1` as the compound, how does the IC50 (HUVEC [4]) read?
Answer: 21 µM

Question: And the IC50 (PC-3 [9])?
Answer: 8 µM

Question: What about the IC50 (HepG2) of the same compound?
Answer: 22.9 µM

Question: What about the IC50 (T47D) of the same compound?
Answer: 43.9 µM
